# Compound activity: PubChem, Sanford-Burnham Center for Chemical Genomics
# PPC-1+TRAIL kill = kills PPC-1 cancer cells in the presence of TRAIL | PPC-1 cells + TRAIL, ATPLite viability luminescence | cell killing (% activity), % at 4 µM or 5 µM | 220,000 compounds, 0.41% hits;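 active = cell killing above 50% in the first pass at 4 µM, then a duplicate retest at 5 µM averaging 50% or more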;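 note: plate controls were cells with TRAIL plus DMSO for no effect and medium-only wells lacking cells for full effect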
# iPSC survival up = enhancers of human iPSC single-cell survival; hiPSC single-cell survival, ATPlite luminescence; 100% = ROCK inhibitor wells, 0% = DMSO; survival enhancement, % at 20 µM; 360,000 compounds, 0.044% hits; in the data active = survival enhancement above about 18%;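 note: cells exposed to compounds for 16 hours before the ATP read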
# TRAIL sens C8 = sensitizes caspase-8 expressing cells to TRAIL; NB7+C8 cells + TRAIL, ATPlite viability luminescence; inhibition (viability loss, TRAIL sensitization), % at 10 µM; 360,000 compounds, 1% hits; AID 624354;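 active = compounds causing at least 50% loss of cell viability in the single-dose screen, relative to plate controls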
# FLuc act counter = firefly luciferase counter-screen for stimulation assays. ATPlite luciferase biochemical, luminescence, 10 min; 0 = ATP-free wells, 1 = DMSO control. activation factor at 10 µM. 200,000 tested, under 10 active;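 active = luciferase activation factor, scaled between plate controls, of at least 2 with compound at 10 µM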
# Target sequence (P08659 whole entry, looked up): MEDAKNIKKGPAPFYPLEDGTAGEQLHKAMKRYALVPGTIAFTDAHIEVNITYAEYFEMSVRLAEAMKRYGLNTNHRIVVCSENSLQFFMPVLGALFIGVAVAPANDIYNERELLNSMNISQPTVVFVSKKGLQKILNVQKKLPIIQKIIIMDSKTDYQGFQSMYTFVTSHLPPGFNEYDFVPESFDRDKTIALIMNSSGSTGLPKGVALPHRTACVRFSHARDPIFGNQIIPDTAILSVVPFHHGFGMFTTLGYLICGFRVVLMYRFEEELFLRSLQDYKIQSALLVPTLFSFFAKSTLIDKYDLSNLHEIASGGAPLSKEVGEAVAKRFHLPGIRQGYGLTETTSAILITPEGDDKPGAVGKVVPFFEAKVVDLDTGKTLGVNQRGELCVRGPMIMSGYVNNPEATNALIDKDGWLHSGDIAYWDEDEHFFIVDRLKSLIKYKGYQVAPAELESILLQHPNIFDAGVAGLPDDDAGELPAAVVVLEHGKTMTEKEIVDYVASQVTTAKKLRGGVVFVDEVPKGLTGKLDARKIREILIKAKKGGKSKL
#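 System: cell-free luciferase reagent; medium: PBS as buffer for the ATP substrate; doses: test compounds dosed from 2 mM stocks in 100% DMSO; incubation: 10 min, room temperature; measured by: luminescence from luciferase reaction; read-out: luciferase activation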
# MIN6 prolif = MIN6 beta-cell proliferation induction; MIN6 cells proliferation, ATPlite luminescence, 48 h; cells starved in 0.2% serum; 100% = growth in 10% serum; proliferation, % at 10 µM; 330,000 compounds, 0.29% hits; AID 2380;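 active = compounds whose signal lies at least 3.5 SD above the mean of all wells on their plate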;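 note: 0% = DMSO-treated cells in low-serum medium and 100% = 10% serum control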
# FLuc inhib CS = inhibits firefly luciferase, flagging false hits in luciferase inhibition screens. P08659. ATPLite firefly luciferase biochemical luminescence, 10 min. inhibition, % at 10 µM. 200,000 compounds, 1.5% hits;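 active = inhibition above about 50% when tested at 10 µM, limit read from the data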
# Active calls of the source: *; nt = not tested or not shown. Shown are actives, neighbours in structure and some others; about 1.8% of the full set was active somewhere.
SMILES,PPC-1+TRAIL kill,iPSC survival up,TRAIL sens C8,FLuc act counter,MIN6 prolif,FLuc inhib CS
CCCCCCCCN1C(=O)[C@H](CC(=O)NCc2cccc3ccccc23)C[C@@]2(C(=O)OC)CC(C)(C)CC=C12,nt,nt,3,nt,nt,nt
COc1cc(SC#N)ccc1N=Cc1c(C)[nH]n(-c2ccc(C)c(C)c2)c1=O,14,5,80*,0.8,-5,21
COc1ccc(C(=O)NCCNc2ccccc2[N+](=O)[O-])cc1,48,-4,38,0.4,-4,62*
COc1ccc(-c2nc(N/N=C(\C)c3ccc(O)cc3)c3ccccc3n2)cc1,44,0,59*,nt,-6,nt
COc1ccccc1C(=O)N1CCN(C(=O)[C@H]2O[C@@H](n3ccc(=O)[nH]c3=O)[C@H](O)[C@@H]2O)CC1,nt,-4,7,nt,nt,nt
O=c1c2ccccc2nnn1CSc1nnc2sc3ccccc3n12,40,nt,nt,0.4,-2,58*
CCc1cc2c(=O)c(-c3ccc4c(c3)OCCO4)coc2cc1OS(C)(=O)=O,11,-2,37,0.5,-3,52*
N/C(=N\OC(=O)c1ccc(Br)cc1)c1ccccc1,2,-1,84*,0.1,-5,95*
NCCn1c(-c2ccccc2)cc(C(=O)O)c1-c1ccccc1F,9,1,-3,1,2,-1
Cc1cc(=O)[nH]c(SCC(=O)N2CCN(C(=O)c3ccco3)CC2)n1,nt,0,-16,nt,1,nt
CCOc1ccc(N(CC(=O)NC2CCCCC2)C(=O)CNC(=O)c2cccs2)cc1,nt,0,12,nt,1,nt
CCc1nn(CC(=O)NCCC(C)C)c(=O)c2cc3c(OC)cccc3n12,nt,0,-1,nt,-3,nt
O=C(CCl)N1CCCC1c1ccc2c(c1)OCCO2 (centres undefined),nt,1,65*,nt,-4,nt
CC(C)(C)C1CCc2sc(C(=O)NNC(=O)CCl)cc2C1 (centres undefined),15,-4,88*,0.4,nt,57*
O=C(CC1CCCC1)N1CCN(S(=O)(=O)c2cccc(Br)c2)CC1,nt,1,6,nt,nt,nt
CCOC(=O)COc1ccc2c(=O)c(-c3ccccc3)coc2c1,13,3,-6,nt,-4,nt
CC(/C=N/NC(=O)c1n[nH]c2c1CCC2)=C\c1ccccc1,20,-1,47*,0.5,-5,53*
C/C(=N\Nc1cccc2cccnc12)c1ccccc1O,37,-4,40,0.3,-2,68*
CCCCCCCC(=O)Nc1ccc(C(=O)N/N=C/c2cccc([N+](=O)[O-])c2)cc1,20,-2,57*,1.1,-3,-8
CN1CCN(c2nc(-c3ccc(C(C)(C)C)cc3)nc3ccccc23)CC1,nt,-1,71*,nt,-7,nt
CC(=O)c1ccc(S(=O)(=O)NCCC(=O)OCC(=O)N(Cc2ccccc2)C(C)(C)C)cc1,nt,0,5,nt,2,nt
CN(Cc1cnc2nc(N)nc(N)c2n1)c1ccc(C(=O)NC(CCC(=O)O)C(=O)O)c2ccccc12 (centres undefined),nt,7,83*,nt,nt,nt
Cc1cc(C(=O)CN2CCCCC2)c(C)n1-c1ccc(F)cc1,7,0,8,1,1,-5
CC1=NNC(=O)/C1=C\c1cn(-c2ccccc2)nc1-c1ccc(F)cc1,22,1,86*,1.1,nt,-8
COC(=O)c1sc(NC(=S)NC(=O)c2ccc(F)cc2)nc1C,10,nt,nt,0.9,3,9
SMILES,PPC-1+TRAIL kill,iPSC survival up,TRAIL sens C8,FLuc act counter,MIN6 prolif,FLuc inhib CS
O=c1c2ccccc2[nH]c(=S)n1C1CCCCC1,9,-2,1,1.1,-1,-7
Nc1[nH]c(C(=O)c2ccccc2)c(-c2ccccc2Cl)c1C(=O)c1ccccc1,nt,0,-3,nt,nt,nt
CCOC(=O)c1c(C)[nH]c(C)c1C(=O)COC(=O)Cc1n[nH]c(=O)c2ccccc12,nt,0,0,nt,1,nt
FC(F)(F)c1ccccc1Cc1c(-c2cccc(Br)c2)nc2ccc(Br)cn12,nt,-1,-1,nt,nt,nt
COc1ccc(C2NN=C(c3ccc(C)cc3)S2)cc1 (centres undefined),nt,0,50*,nt,nt,nt
O=C(O)CCC(=O)Nc1ccc(N=Nc2ccccc2)cc1,25,2,-2,0.8,nt,18
CCOC(=O)[C@]12CCC=C1N(Cc1cccc3ccccc13)C(=O)[C@H](CC(=O)NCc1ccc(OC)c(OC)c1)C2,nt,6,30,nt,nt,nt
C/C(Cn1nnc([N+](=O)[O-])n1)=N\NC(=O)c1ccc(O)cc1,14,-1,57*,nt,-1,nt
O=C1CCCCC(=O)[C@H](OC(=O)c2ccccc2)C[C@H](c2ccccc2)O1,nt,0,67*,nt,nt,nt
CCOc1ccc(-n2c(SCC(=O)Nc3ccc(C(=O)O)cc3)nc3ccccc3c2=O)cc1,nt,0,15,nt,-3,nt
C=CCn1c(C)cc(C(=O)COC(=O)c2n[nH]c(=O)c3ccccc23)c1C,nt,-7,69*,nt,-4,nt
Oc1ccc(-c2cnc(-c3ccc(O)cc3)nc2)cc1,nt,-1,80*,nt,-7,nt
O=C(Nc1cccnc1)c1ccc(-c2ccc(Cl)cc2)o1,28,0,-1,0.3,-2,66*
Cc1n[nH]c(=S)n1/N=C/c1c(O)ccc2ccccc12,nt,-1,-2,nt,-4,nt
O=C(COc1cc(F)ccc1[N+](=O)[O-])Nc1ccc2c(c1)OCO2,nt,0,10,nt,-2,nt
O=C(O/N=C/c1ccc2c(c1)OCO2)c1ccccc1Cl,28,nt,nt,0.3,-1,70*
CCOc1ccc(S(=O)(=O)Nc2cc(SCC(=O)O)c(O)c3ccccc23)cc1,nt,-1,35,nt,nt,nt
Cc1ccc(CNC(=O)C2CCC(=O)N(CCc3ccc(Cl)cc3)C2)cc1 (centres undefined),nt,1,-13,nt,-3,nt
CCOc1cc(/C=C2\SC(N)=NC2=O)ccc1O,nt,0,-2,nt,0,nt
Cc1ccc(OC(=O)N(C)C[C@H]2OCc3cn(nn3)CCCC(=O)N([C@H](C)CO)C[C@@H]2C)cc1,nt,1,13,nt,nt,nt
O=C(c1cc(-c2ccc3c(c2)OCO3)on1)N1CCCCC1,nt,0,57*,nt,-3,nt
CCN(CC)S(=O)(=O)c1ccc(Cl)c(C(=O)Nc2cc(C)nn2-c2ccccc2)c1,51*,1,20,1,0,-2
COc1ccc(OC)c(S(=O)(=O)N2CCC(C(=O)NCc3ccncc3)CC2)c1,nt,-1,1,nt,-1,nt
COc1ccc(C2=C(C)CC(C)(C)NC2=O)cc1OC,11,-1,5,1,-1,-4
N#Cc1c(/N=C/c2cccs2)sc2c1CCCCC2,-8,-4,54*,0.1,-5,86*
